Data taken from ChEMBL document CHEMBL1153509, “2-O-beta-d-glucopyranosyl-sn-glycerol based analogues of sulfoquinovosyldiacylglycerols (SQDG) and their role in inhibiting Epstein-Barr virus early antigen activation” (Bioorg Med Chem, 2009).

How the values were obtained:
[1] = Cytotoxicity against human Raji cells assessed as cell viability at 10 molar ratio after 48 hrs by trypan blue staining method; assay type: cell-based; conditions: read-out: Activity
Summary of the method: (§1)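 Raji cells (1×10^6/mL) in RPMI 1640 with 10% fetal calf serum were incubated 48 h at 37 °C with 4 mM n-butyric acid, 32 pmol TPA in DMSO and test compound in DMSO. Compound doses were set as mol ratio to TPA. Viability was read by Trypan Blue staining 2 days after treatment.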

[2] = Cytotoxicity against human Raji cells assessed as cell viability at 1000 molar ratio after 48 hrs by trypan blue staining method; assay type: cell-based; conditions: read-out: Activity; summary of the method: as §1
[3] = Cytotoxicity against human Raji cells assessed as cell viability at 500 molar ratio after 48 hrs by trypan blue staining method; assay type: cell-based; conditions: read-out: Activity; summary of the method: as §1
[4] = test system: Raji; assay: Inhibition of 12-O-tetradecanoylphorbol-13-acetate-induced EBV-early antigen activation in human Raji cells assessed as early antigen induction at 100 molar ratio after 48 hrs by conventional indirect immunofluorescence technique relative to TPA; assay type: cell-based; set-up: scale not given: the % may be the effect or the level left; conditions: human gammaherpesvirus 4
Summary of the method: (§2)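 Raji cells (1×10^6/mL, RPMI 1640 plus 10% FCS) were incubated at 37 °C for 48 h in medium with 4 mM n-butyric acid, 32 pmol TPA in DMSO and test compound in DMSO, dosed as mol ratio to TPA. EA was detected by indirect immunofluorescence using high-titer EBV-positive NPC patient sera and FITC anti-human IgG, counting at least 500 cells. Runs were in triplicate. Results are expressed as % of the butyric acid plus TPA control (100%).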

[5] = test system: Raji; assay: Inhibition of 12-O-tetradecanoylphorbol-13-acetate-induced EBV-early antigen activation in human Raji cells assessed as early antigen induction at 1000 molar ratio after 48 hrs by conventional indirect immunofluorescence technique relative to TPA; assay type: cell-based; set-up: scale not given: the % may be the effect or the level left; conditions: human gammaherpesvirus 4; summary of the method: as §2
[6] = test system: Raji; assay: Inhibition of 12-O-tetradecanoylphorbol-13-acetate-induced EBV-early antigen activation in human Raji cells assessed as early antigen induction at 500 molar ratio after 48 hrs by conventional indirect immunofluorescence technique relative to TPA; assay type: cell-based; set-up: scale not given: the % may be the effect or the level left; conditions: human gammaherpesvirus 4; summary of the method: as §2
[7] = Inhibition of 12-O-tetradecanoylphorbol-13-acetate-induced EBV-early antigen activation in human Raji cells assessed per TPA after 48 hrs by conventional indirect immunofluorescence technique; assay type: cell-based, human gammaherpesvirus 4
Summary of the method: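 Raji cells (1×10^6/mL) were treated at 37 °C for 48 h with 4 mM n-butyric acid, 32 pmol TPA and test compound in DMSO. EA-positive cells were scored by indirect immunofluorescence (NPC patient sera, FITC anti-human IgG), at least 500 cells per run, in triplicate. IC50 was given as the compound/TPA mol ratio inhibiting 50% of the TPA-activated positive control.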

[8] = Cytotoxicity against human Raji cells assessed as cell viability at 100 molar ratio after 48 hrs by trypan blue staining method; assay type: cell-based; conditions: read-out: Activity; summary of the method: as §1
[9] = test system: Raji; assay: Inhibition of 12-O-tetradecanoylphorbol-13-acetate-induced EBV-early antigen activation in human Raji cells assessed as early antigen induction at 10 molar ratio after 48 hrs by conventional indirect immunofluorescence technique relative to TPA; assay type: cell-based; set-up: scale not given: the % may be the effect or the level left; conditions: human gammaherpesvirus 4; summary of the method: as §2

Row | Compound | IC50 [7] [mol ratio/TPA] | viability at 48 h, 10 molar ratio [1] [%] | viability at 48 h, 1000 molar ratio [2] [%] | viability at 48 h, 500 molar ratio [3] [%] | Activity [4] [%] | Activity [5] [%] | Activity [6] [%] | viability at 48 h, 100 molar ratio [8] [%] | Activity [9] [%]
1 | CCCCCC(=O)OCCO[C@@H]1O[C@H](CO)[C@H](O)[C@H](O)[C@H]1O | 350 | 80 | 70 | 80 | 78.5 | 6.7 | 49.5 | 80 | 100
2 | CCCCCC(=O)OC[C@H](CO)O[C@@H]1O[C@H](COC(=O)CCCCC)[C@@H](O)[C@H](O)[C@H]1O | 37.3 | 80 | 70 | 80 | 34.6 | 0 | 15.1 | 80 | 71.5
3 | CCCCCCCCCCCCCCCCCC(=O)OCC(COC(=O)CCCCCCCCCCCCCCCCC)O[C@@H]1O[C@H](CO)[C@@H](O)[C@H](O)[C@H]1O | 484 | 80 | 60 | 70 | 82.8 | 16.2 | 57.8 | 80 | 100
4 | CCCCCC(=O)OCC(COC(=O)CCCCC)O[C@@H]1O[C@H](CO)[C@@H](O)[C@H](O)[C@H]1O | 327 | 80 | 60 | 70 | 76.9 | 9.3 | 46.8 | 80 | 100
5 | CCCCCC(=O)OCC(COC(=O)CCCCC)O[C@@H]1O[C@H](CS(=O)(=O)[O-])[C@@H](O)[C@H](O)[C@H]1O.[Na+] | 539 | 80 | 50 | 70 | 84.3 | 20.3 | 60.5 | 80 | 100

The next lines start with results.

Row | IC50 [7] [mol ratio/TPA] | Compound | viability at 48 h, 10 molar ratio [1] [%] | viability at 48 h, 1000 molar ratio [2] [%] | viability at 48 h, 500 molar ratio [3] [%] | Activity [4] [%] | Activity [5] [%] | Activity [6] [%] | viability at 48 h, 100 molar ratio [8] [%] | Activity [9] [%]
6 | 632 | CCCCCCCCCCCCCCCCCC(=O)OCC(COC(=O)CCCCCCCCCCCCCCCCC)O[C@@H]1O[C@H](CS(=O)(=O)[O-])[C@@H](O)[C@H](O)[C@H]1O.[Na+] | 80 | 50 | 70 | 87.4 | 25.1 | 65.1 | 80 | 100
7 | 581 | CCCCCCCCCCCC(=O)OCC(COC(=O)CCCCCCCCCCC)O[C@@H]1O[C@H](CS(=O)(=O)[O-])[C@@H](O)[C@H](O)[C@H]1O.[Na+] | 80 | 50 | 70 | 85.2 | 23.4 | 62.6 | 80 | 100
8 | 402 | CCCCCCCCCCCC(=O)OCC(COC(=O)CCCCCCCCCCC)O[C@@H]1O[C@H](CO)[C@@H](O)[C@H](O)[C@H]1O | 80 | 60 | 70 | 80.5 | 13 | 52.4 | 80 | 100
